Measured values taken from the M2OR odorant receptor database.
Changes are numbered by the printed parent chain.

Legend:
Settings in all cases: stereoisomer not certain
OR6C65 (Homo sapiens) = molecular target: T1, OR6C65 (Homo sapiens) (UniProt A6NJZ3)
T1 sequence (whole entry): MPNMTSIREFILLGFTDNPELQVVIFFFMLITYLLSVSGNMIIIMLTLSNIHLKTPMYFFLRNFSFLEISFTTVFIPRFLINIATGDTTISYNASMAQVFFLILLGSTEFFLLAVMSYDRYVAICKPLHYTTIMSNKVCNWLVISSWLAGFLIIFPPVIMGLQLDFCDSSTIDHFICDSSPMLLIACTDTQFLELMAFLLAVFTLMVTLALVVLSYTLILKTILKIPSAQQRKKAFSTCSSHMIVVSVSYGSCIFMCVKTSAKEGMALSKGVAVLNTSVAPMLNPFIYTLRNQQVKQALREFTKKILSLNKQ
In short: (§1)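 Whether a receptor–molecule pair is responsive (active) rests on the original authors' judgment that its measured signal was statistically different from baseline. Pairs without that judgment are non-responsive (inactive). Sources used varied assay methods, commonly transient luciferase assays in mammalian cell lines.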

OR6C68 (Homo sapiens) = molecular target: T2, OR6C68 (Homo sapiens) (UniProt A6NDL8)
T2 sequence (whole entry): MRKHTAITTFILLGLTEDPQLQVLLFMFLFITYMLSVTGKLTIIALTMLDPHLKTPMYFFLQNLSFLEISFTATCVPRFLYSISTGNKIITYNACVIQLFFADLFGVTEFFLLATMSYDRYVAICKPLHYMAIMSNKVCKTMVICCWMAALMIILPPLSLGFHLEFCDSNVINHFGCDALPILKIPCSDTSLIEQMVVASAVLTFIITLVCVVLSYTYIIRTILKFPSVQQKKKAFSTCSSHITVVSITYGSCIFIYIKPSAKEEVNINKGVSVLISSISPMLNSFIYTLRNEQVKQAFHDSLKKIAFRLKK
In short: as §1

OR6C70 (Homo sapiens) = molecular target: T3, OR6C70 (Homo sapiens) (UniProt A6NIJ9)
T3 sequence (whole entry): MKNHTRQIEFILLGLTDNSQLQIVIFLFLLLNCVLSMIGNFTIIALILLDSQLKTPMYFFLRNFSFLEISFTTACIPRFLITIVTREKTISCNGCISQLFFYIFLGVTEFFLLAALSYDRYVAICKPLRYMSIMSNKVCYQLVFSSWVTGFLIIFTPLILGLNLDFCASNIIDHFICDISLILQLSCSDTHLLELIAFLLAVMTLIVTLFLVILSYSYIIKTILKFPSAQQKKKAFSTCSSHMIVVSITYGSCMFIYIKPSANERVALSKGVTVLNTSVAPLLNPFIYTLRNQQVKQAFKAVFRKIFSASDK
In short: as §1

OR6C74 (Homo sapiens) = molecular target: T4, OR6C74 (Homo sapiens) (UniProt A6NCV1)
T4 sequence (whole entry): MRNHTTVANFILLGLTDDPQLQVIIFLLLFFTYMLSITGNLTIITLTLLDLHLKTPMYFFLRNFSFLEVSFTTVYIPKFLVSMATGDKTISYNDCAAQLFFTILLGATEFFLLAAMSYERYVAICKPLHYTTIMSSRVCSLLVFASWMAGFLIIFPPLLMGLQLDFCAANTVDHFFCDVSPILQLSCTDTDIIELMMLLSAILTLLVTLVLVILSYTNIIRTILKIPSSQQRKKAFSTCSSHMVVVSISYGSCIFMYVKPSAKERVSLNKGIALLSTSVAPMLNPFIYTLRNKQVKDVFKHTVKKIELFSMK
In short: as §1

OR6C75 (Homo sapiens) = molecular target: T5, OR6C75 (Homo sapiens) (UniProt A6NL08)
T5 sequence (whole entry): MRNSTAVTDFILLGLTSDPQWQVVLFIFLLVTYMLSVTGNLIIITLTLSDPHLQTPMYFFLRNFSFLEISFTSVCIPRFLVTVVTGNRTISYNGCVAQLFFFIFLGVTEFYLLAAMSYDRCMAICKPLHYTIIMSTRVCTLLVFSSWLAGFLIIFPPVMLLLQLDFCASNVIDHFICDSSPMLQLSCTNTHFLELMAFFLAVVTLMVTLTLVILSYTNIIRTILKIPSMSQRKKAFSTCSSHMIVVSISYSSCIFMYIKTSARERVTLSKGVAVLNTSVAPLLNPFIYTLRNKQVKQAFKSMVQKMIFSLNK
In short: as §1

OR6C76 (Homo sapiens) = molecular target: T6, OR6C76 (Homo sapiens) (UniProt A6NM76)
T6 sequence (whole entry): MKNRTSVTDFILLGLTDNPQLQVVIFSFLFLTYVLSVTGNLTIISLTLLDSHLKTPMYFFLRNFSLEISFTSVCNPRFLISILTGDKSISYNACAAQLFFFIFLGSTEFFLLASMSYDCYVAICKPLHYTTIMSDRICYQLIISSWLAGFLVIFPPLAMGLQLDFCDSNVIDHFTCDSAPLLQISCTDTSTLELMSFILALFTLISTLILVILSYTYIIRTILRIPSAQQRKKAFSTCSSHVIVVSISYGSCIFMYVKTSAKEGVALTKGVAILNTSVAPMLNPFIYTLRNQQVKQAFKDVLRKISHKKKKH
In short: as §1

OR6F1 (Homo sapiens) = molecular target: T7, OR6F1 (Homo sapiens) (UniProt Q8NGZ6)
T7 sequence (whole entry): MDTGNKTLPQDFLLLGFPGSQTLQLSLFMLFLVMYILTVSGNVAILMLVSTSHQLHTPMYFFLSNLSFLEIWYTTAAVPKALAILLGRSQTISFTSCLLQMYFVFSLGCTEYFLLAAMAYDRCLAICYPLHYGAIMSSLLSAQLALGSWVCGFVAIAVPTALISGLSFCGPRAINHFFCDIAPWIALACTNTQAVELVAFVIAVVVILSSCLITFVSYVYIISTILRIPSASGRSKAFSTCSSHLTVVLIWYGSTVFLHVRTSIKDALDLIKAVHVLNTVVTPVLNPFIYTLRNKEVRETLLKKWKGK
In short: as §1

OR6J1 (Homo sapiens) [1] = molecular target: T8, OR6J1 (Homo sapiens) (UniProt Q8NGC5)
T8 sequence (whole entry): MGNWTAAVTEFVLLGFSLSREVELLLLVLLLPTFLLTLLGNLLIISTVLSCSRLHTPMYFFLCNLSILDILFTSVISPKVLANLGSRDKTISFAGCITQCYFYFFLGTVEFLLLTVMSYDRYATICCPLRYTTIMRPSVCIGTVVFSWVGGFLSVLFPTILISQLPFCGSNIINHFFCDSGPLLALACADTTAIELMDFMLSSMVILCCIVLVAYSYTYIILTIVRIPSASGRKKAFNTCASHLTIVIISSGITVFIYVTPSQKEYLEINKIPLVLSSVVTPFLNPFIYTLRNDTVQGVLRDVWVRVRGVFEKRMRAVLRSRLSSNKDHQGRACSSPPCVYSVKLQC
In short: as §1

OR6K2 (Homo sapiens) = molecular target: T9, OR6K2 (Homo sapiens) (UniProt Q8NGY2)
T9 sequence (whole entry): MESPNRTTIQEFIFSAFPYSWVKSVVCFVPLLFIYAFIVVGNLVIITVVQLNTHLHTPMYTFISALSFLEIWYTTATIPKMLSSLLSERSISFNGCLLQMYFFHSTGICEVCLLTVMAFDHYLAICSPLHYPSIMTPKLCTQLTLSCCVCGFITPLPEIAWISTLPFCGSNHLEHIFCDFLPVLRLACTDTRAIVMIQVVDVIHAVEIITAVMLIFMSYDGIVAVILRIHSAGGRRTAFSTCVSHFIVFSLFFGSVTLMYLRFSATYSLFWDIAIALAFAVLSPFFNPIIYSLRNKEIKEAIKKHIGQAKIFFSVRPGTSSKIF
In short: as §1

OR6K3 = system: T10, OR6K3
T10 sequence (whole entry): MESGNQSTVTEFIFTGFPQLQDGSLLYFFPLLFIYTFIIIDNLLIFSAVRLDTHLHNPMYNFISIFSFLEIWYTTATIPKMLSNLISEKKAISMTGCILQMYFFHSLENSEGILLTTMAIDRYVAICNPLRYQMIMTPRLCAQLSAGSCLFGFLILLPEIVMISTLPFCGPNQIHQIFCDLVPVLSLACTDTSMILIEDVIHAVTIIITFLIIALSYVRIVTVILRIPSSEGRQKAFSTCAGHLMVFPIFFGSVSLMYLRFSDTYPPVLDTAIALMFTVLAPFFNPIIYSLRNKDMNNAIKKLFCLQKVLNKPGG
In short: as §1

OR6K6 (Homo sapiens) = molecular target: T11, OR6K6 (Homo sapiens) (UniProt Q8NGW6)
T11 sequence (whole entry): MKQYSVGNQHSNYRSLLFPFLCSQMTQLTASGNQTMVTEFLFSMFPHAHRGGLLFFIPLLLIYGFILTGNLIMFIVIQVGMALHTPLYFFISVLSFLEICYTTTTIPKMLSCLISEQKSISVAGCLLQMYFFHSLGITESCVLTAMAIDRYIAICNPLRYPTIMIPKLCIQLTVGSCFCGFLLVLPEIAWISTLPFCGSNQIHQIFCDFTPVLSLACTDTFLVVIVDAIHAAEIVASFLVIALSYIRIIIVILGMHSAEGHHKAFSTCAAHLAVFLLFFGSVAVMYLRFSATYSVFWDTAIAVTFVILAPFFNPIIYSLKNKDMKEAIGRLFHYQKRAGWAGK
In short: as §1

OR6M1 (Homo sapiens) = molecular target: T12, OR6M1 (Homo sapiens) (UniProt Q8NGM8)
T12 sequence (whole entry): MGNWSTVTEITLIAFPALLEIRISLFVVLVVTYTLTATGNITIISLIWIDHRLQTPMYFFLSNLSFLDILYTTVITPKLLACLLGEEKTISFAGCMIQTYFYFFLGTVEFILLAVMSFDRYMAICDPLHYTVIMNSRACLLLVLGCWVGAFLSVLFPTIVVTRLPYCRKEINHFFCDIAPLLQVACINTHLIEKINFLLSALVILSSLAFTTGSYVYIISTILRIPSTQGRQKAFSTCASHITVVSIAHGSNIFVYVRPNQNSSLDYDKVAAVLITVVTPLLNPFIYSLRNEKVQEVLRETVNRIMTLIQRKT
In short: as §1

OR6M1 R224C = system: T13, OR6M1 R224C
T13 sequence (whole entry): T12 sequence (whole entry) with R224C
In short: as §1

OR6M1 T276K = system: T14, OR6M1 T276K
T14 sequence (whole entry): T12 sequence (whole entry) with T276K
In short: as §1

OR6N1 (Homo sapiens) = molecular target: T15, OR6N1 (Homo sapiens) (UniProt Q8NGY5)
T15 sequence (whole entry): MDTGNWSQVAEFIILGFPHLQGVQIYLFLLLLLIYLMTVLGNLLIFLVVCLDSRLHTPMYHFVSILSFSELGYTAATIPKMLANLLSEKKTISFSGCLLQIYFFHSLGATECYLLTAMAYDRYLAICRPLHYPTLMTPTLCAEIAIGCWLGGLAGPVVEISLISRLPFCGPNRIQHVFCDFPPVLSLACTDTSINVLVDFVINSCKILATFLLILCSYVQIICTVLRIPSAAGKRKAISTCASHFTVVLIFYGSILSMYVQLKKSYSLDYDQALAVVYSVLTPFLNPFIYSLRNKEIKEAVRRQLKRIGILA
In short: as §1

OR6N2 (Homo sapiens) = molecular target: T16, OR6N2 (Homo sapiens) (UniProt Q8NGY6)
T16 sequence (whole entry): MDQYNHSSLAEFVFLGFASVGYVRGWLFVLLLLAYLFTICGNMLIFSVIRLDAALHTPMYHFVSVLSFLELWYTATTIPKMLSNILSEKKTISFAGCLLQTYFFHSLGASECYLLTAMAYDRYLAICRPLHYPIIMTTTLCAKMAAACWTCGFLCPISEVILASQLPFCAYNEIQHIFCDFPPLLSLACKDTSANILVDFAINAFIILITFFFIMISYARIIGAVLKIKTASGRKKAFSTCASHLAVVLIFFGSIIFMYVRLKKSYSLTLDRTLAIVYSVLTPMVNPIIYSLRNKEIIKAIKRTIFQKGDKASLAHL
In short: as §1

OR6P1 (Homo sapiens) = molecular target: T17, OR6P1 (Homo sapiens) (UniProt Q8NGX9)
T17 sequence (whole entry): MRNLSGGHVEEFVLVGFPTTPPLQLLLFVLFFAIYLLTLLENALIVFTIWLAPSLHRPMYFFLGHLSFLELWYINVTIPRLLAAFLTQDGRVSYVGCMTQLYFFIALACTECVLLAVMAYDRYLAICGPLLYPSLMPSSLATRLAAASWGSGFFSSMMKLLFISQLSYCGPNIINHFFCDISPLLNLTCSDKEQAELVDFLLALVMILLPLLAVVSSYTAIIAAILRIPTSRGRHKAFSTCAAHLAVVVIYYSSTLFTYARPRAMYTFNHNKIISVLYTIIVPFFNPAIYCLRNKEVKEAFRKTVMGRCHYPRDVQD
In short: as §1

OR6Q1 (Homo sapiens) = molecular target: T18, OR6Q1 (Homo sapiens) (UniProt Q8NGQ2)
T18 sequence (whole entry): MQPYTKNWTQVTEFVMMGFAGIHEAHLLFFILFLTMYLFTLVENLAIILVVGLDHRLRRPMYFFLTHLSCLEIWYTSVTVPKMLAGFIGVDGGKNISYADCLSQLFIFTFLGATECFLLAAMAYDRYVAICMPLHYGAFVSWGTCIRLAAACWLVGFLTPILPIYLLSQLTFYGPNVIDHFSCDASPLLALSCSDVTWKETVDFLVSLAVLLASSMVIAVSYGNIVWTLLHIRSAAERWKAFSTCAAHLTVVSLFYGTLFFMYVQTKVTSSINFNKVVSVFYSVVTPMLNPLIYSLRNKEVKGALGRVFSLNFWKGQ
In short: as §1

OR6J1 (Homo sapiens) [2] = molecular target: T19, OR6J1 (Homo sapiens) (UniProt Q8NGC5); remark: listed apart in the source
T19 sequence (whole entry): T8 sequence (whole entry) with S250P
In short: as §1

OR6K3 (Homo sapiens) = molecular target: T20, OR6K3 (Homo sapiens) (UniProt Q8NGY3)
T20 sequence (whole entry): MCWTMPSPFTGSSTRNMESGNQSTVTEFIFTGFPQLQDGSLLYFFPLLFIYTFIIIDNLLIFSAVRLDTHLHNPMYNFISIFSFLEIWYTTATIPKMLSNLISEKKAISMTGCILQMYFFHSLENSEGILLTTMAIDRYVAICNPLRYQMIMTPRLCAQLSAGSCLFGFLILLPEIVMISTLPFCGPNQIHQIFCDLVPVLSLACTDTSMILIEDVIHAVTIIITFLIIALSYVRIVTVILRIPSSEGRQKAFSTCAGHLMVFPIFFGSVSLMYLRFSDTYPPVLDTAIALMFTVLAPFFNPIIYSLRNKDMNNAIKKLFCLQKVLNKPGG
In short: as §1

Measured: odorant receptor agonist call;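 note: active if original authors judged signal statistically different from baseline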

Cc1cnc(C)c(C)n1
not listed: OR6J1 (Homo sapiens) [2] | OR6K3 (Homo sapiens)
inactive: all other assays above

CCCCCCC=CCCC=O
not listed: OR6J1 (Homo sapiens) [1] | OR6K3 | OR6M1 R224C
inactive: all other assays above

CCCCCC(S)C(C)CO (centres undefined)
not listed: OR6J1 (Homo sapiens) [1] | OR6K3 | OR6M1 R224C | OR6M1 T276K
inactive: all other assays above

CC1=NC(C)C(C)S1 (centres undefined)
not listed: OR6J1 (Homo sapiens) [2] | OR6K3 (Homo sapiens)
inactive: all other assays above
